Screens deposited in PubChem BioAssay by Johns Hopkins Ion Channel Center.
Rows were chosen to be rich in hits. Some 3% of all compounds tested hit in one or more screens of this group.
TRPC6 inh: inhibitors of mouse TRPC6 channel. HEK293-TRPC6, membrane potential dye, ACh-evoked depolarization; active compounds read low. Q61143. hit rate 1.1% among 310,000. B-score at 10 µM;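 active = B-score under library mean minus 3 SD, initial fluorescence not abnormally high, positive integrated signal ratio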;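 note: B-score derived from integrated fluorescence ratio over the kinetic read; more negative B-score means stronger inhibition of depolarization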
TRPC4 block: blocks the mouse TRPC4 cation channel | HEK293 TRPC4beta/mu-opioid, DAMGO-evoked Fluo4 calcium flux; active compounds read low | B-score at 10 µM | hit rate 0.39% among 300,000 | AID 2247;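 active = B-score over 3 SD under the library average, no early fluorescence shift, positive overall ratio signal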
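Signal: kinetic Fluo4 fluorescence imaging of calcium influx. Material: stable TRPC4beta/mu-opioid receptor HEK293 cells. Probe or stimulus: DAMGO in two steps, submaximal then maximal.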
Kir21 block: blocks the mouse Kir2.1 inward-rectifier potassium channel. hit rate 0.85% among 310,000. HEK293-Kir2.1, FluxOR thallium flux fluorescence; active compounds read low. P35561. B-score at 10 µM;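 active = fluorescence ratio B-score at or below minus 3 SD of library scores, with starting-brightness B-score within 2 SD, cut at about -4.2 in these data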;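 note: channel flux triggered by added potassium and thallium sulfate stimulus; B-score of peak minus minimum fluorescence over baseline after thallium stimulus; more negative B-score means stronger Kir2.1 block with less thallium influx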
Target sequence (P35561 whole entry, looked up): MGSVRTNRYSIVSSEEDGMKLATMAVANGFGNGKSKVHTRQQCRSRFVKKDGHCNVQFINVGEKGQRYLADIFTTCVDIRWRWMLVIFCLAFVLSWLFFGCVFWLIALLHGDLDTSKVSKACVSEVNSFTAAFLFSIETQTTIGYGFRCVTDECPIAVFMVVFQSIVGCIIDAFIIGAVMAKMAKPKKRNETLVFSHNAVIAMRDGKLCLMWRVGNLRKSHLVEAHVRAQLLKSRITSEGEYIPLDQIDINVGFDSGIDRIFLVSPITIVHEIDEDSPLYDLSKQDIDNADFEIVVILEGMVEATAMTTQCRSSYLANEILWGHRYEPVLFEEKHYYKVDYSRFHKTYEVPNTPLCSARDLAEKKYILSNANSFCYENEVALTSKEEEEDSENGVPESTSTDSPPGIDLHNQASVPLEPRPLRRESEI
TRPC6 activator: activators of mouse TRPC6 channel. B-score at 10 µM. Q61143. HEK293-TRPC6 membrane potential dye fluorescence; active compounds read high. hit rate 0.13% among 310,000;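 active = B-score of the integrated fluorescence ratio above library mean plus 3 SD, and starting fluorescence ratio within library mean plus 5 SD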;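 note: higher score means more depolarization so channel activation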
TRPC4 act: activators of mouse TRPC4 channel; Q9QUQ5; HEK293 TRPC4beta/mu-opioid, Fluo4 calcium fluorescence; active compounds read high; B-score at 10 µM; hit rate 0.49% among 310,000; AID 2237;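 active = B-score above 5 SD of library B-scores, and initial fluorescence ratio not above library mean plus 5 SD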;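 note: positive B-score marks a calcium rise read as TRPC4 activation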
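Assay system: HEK293 stable line with TRPC4beta plus mu-opioid receptor. Times: dye 45 min RT, read 110 s. Measured by: kinetic Fluo4 calcium fluorescence. Measure: B score of integrated ratio. Controls: assay buffer as low control, maximal DAMGO as high control.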
TRPC4 potent: allosteric potentiators of mouse TRPC4 channel; hit rate 0.42% among 310,000; B-score at 10 µM; Q9QUQ5; HEK293 TRPC4beta/mu-opioid, DAMGO EC20, Fluo-4 Ca2+ flux; active compounds read high;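 active = B-score of calcium response area above 5 SD of library B-scores, with initial fluorescence ratio within 5 SD of library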;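 note: B-score of integrated fluorescence ratio over time as area under calcium response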
TRPC4 spec 2: second selectivity test of TRPC6 inhibitors: effect on mouse TRPC4; HEK293 TRPC4/MOR, membrane potential dye fluorescence; channel activated by saturating DAMGO dose; hit rate 42% among 920; shares compounds with TRPC6 inh; AID 2776; inhibition, % at 10 µM;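 active = compounds whose fluorescence signal differed from control wells by over 3 SD, either direction, in both duplicate plates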
TRPC4 spec: mouse TRPC4 off-target activity of TRPC6 inhibitors; HEK293 TRPC4/mu-opioid, membrane potential fluorescence; activity change, negative = inhibition, % at 10 µM; AID 2777; shares compounds with TRPC6 inh; hit rate 61% among 920;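 active = rise or fall in signal beyond 3 SD of buffer-only wells in both replicate plates, either sign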;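 note: integrated kinetic ratio of fluorescence range over baseline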
HEK293 MPD ctr 2-1: second counter-screen for TRPC6 inhibitors: parental HEK293 cells | hit rate 31% among 920 | shares compounds with TRPC6 inh | signal change vs control, % at 10 µM | AID 2779 | parental HEK293 membrane potential dye fluorescence; maximal acetylcholine challenge after compound addition;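 active = membrane potential signal moving either way by over 3 SD of the maximum-effect control, in both duplicate plates, meaning non-specific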
HEK293 MPD ctr-1: parental HEK293 nonspecific activity of TRPC6 inhibitors | shares compounds with TRPC6 inh | parental HEK293 membrane potential dye fluorescence | membrane potential signal change, % at 10 µM | hit rate 60% among 920 | AID 2780;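 active = membrane potential signal shifting up or down by more than 3 SD of buffer-only wells, on both duplicate plates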
HEK293 MPD ctr-2: parental HEK293 nonspecific activity of TRPC6 modulators. shares compounds with TRPC6 inh. membrane potential dye fluorescence. membrane potential signal change, % at 10 µM. hit rate 51% among 2,400. AID 488924;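 active = membrane potential signal moves up or down beyond 5 SD from buffer-only wells, on both duplicate plates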
HEK293 MPD ctr 2-2: second counter-screen for TRPC6 modulators: effect in parental HEK293 cells. shares compounds with TRPC6 inh. membrane potential dye fluorescence; after compound, maximal acetylcholine stimulation. inhibition, % at 10 µM. hit rate 14% among 2,400;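 active = membrane potential signal drops by more than 5 SD from the mean control signal, in both duplicate plates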;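 note: plate controls were acetylcholine ECmax control wells for no effect and buffer only wells for full effect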
TRPC4 ctr mod: selectivity of TRPC6 modulators against mouse TRPC4. shares compounds with TRPC6 inh. HEK293 TRPC4/mu-opioid, membrane potential fluorescence. percent change from control (negative = decrease, positive = increase), % at 10 µM. hit rate 69% among 2,400;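 active = membrane potential signal moved up or down beyond 5 SD of buffer control wells, in both duplicate plates, actives on both sides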;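 note: plate controls were assay buffer wells for no effect and DAMGO maximal-effect wells for full effect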
TRPC4/MOR inh 2: mouse TRPC4 off-target activity of TRPC6 modulators, second screen | shares compounds with TRPC6 inh | HEK293 TRPC4/mu-opioid, membrane potential dye fluorescence; stimulated with maximal-effect DAMGO | inhibition, % at 10 µM | hit rate 55% among 2,400 | AID 488928;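 active = drop in membrane potential signal beyond 5 SD of the control wells in both duplicate plates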;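 note: TRPC4 counter screen for TRPC6 hits run under conditions tuned for TRPC6 not TRPC4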
TRPC6 inh conf: confirmation of mouse TRPC6 inhibitors. shares compounds with TRPC6 inh. HEK293-TRPC6, membrane potential dye, ACh-evoked depolarization. inhibition, % at 10 µM. hit rate 43% among 3,300;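 active = fluorescence ratio falls more than 5 SD below the full-stimulation control mean, in both duplicate runs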;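 note: integrated fluorescence ratio of peak minus minimum over baseline after agonist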
TRPC6 act confirm: mouse TRPC6 activator confirmation; HEK293-TRPC6 membrane potential dye fluorescence, FDSS; shares compounds with TRPC6 inh; hit rate 11% among 2,800; activation, % at 10 µM; AID 488961;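 active = ratio signal rise beyond 5 SD above unstimulated control wells' mean, seen in both duplicate runs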;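 note: plate controls were buffer EC0 wells for no effect and acetylcholine ECmax response for full effect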
Active calls of the source: *; i = inactive; nt = no result shown; + = active, no number.

SMILES | TRPC6 inh | TRPC4 block | Kir21 block | TRPC6 activator | TRPC4 act | TRPC4 potent | HEK293 MPD ctr-2 | HEK293 MPD ctr 2-2 | TRPC4 ctr mod | TRPC4/MOR inh 2 | TRPC6 inh conf | TRPC6 act confirm | others
O=C(COc1ccc(Br)cc1CNCCc1ccccc1)NCc1ccccc1 | i | i | -3 | i | i | i | nt | nt | nt | nt | nt | nt
O=C1C2CC=CCC2C(=O)N1c1ccc(NCCc2ccccc2)c([N+](=O)[O-])c1 (stereo not drawn) | i | i | -1.1 | i | i | i | nt | nt | nt | nt | nt | nt
CCCN1C2CCCC1CC(NC(=O)Nc1cccc(C(C)=O)c1)C2 (stereo not drawn) | -6.1* | i | -0.43 | i | i | i | i | i | i | i | i | nt
CC(OC(=O)Cc1ccc(Cl)cc1)C(=O)NCCC1=CCCCC1 (stereo not drawn) | i | i | -1.1 | i | i | i | nt | nt | nt | nt | nt | nt
CC(O)CN=c1cc(-c2ccccc2)oc2ccc(Cl)cc12 (stereo not drawn) | -7.3* | i | 0.23 | i | i | i | -134%* | i | -28%* | 37%* | 58%* | i
O=C(c1ccc(S(=O)(=O)N2CCCCC2)cc1)N(c1ccccn1)C1CCCCC1 | i | i | -0.75 | i | i | i | nt | nt | nt | nt | nt | nt
CN(C)c1ccc(N=Nc2cccc3ccoc23)cc1 | -5.8* | i | -1.5 | i | i | i | i | i | i | 41%* | i | i
COc1cc(OC)cc(C(=O)NNS(=O)(=O)c2ccc(F)cc2)c1 | i | i | 1.6 | i | i | i | nt | nt | nt | nt | nt | nt
CCOc1ccc(S(=O)(=O)Nc2cccc(C(=O)N(C)Cc3cccc(OC)c3OC)c2)cc1 | i | i | 2.6 | i | i | i | nt | nt | nt | nt | nt | nt
C[n+]1ccccc1/C=C/c1ccc([N+](=O)[O-])cc1 | -7.3* | i | 0.05 | i | i | i | -250%* | 110%* | -40%* | 52%* | 64%* | i
Cc1cccnc1NCC(O)COc1ccccc1 (stereo not drawn) | -6.5* | i | 0.02 | i | i | i | i | i | i | i | i | i
CC(C)(C)NC(=O)NC(=O)COC(=O)c1cccc(OC(F)F)c1 | i | i | 1.9 | i | i | i | nt | nt | nt | nt | nt | nt
O=C(C1CCCN(Cc2ccc([N+](=O)[O-])cc2)C1)N1CCCCC1 (stereo not drawn) | i | i | -0.7 | i | i | i | nt | nt | nt | nt | nt | nt
N#C/C(=C\c1ccc(O)c(O)c1)C(=O)Nc1cccc2ncccc12 | i | i | -0.15 | i | i | i | nt | nt | nt | nt | nt | nt
CCCCCOC(=O)c1ccc(NC(=O)c2cccc(NC(=O)c3ccccc3C(=O)O)c2)cc1 | i | i | 1.9 | 14* | i | i | i | i | 15%* | i | nt | 200%*
CC(=O)Nc1ccc(CN2CCN(C3CCCC3)C(CCO)C2)cc1 (stereo not drawn) | -6.9* | i | 0.04 | i | i | i | nt | nt | nt | nt | i | i | TRPC4 spec 2=i;TRPC4 spec=i;HEK293 MPD ctr 2-1=i;HEK293 MPD ctr-1=i
Nc1ccc(/C=C/C(=O)c2ccco2)cc1 | -8.4* | i | 0.13 | 25* | i | i | 722%* | + | 92%* | 52%* | 80%* | 199%*
CCOC(=O)C1(Cc2cccc(OC)c2)CCN(Cc2ccccc2)CC1 | i | i | -3.2 | i | i | i | nt | nt | nt | nt | nt | nt
CCc1nc(N=C(N)N)nc2ccccc12 | i | i | -0.02 | i | i | i | nt | nt | nt | nt | nt | nt
C[N+]1(C)[C@@H]2CC(OC(=O)[C@H](CO)c3ccccc3)C[C@H]1[C@@H]1O[C@@H]12 (stereo partly drawn) | -8.2* | i | 0.68 | i | i | i | nt | nt | nt | nt | 93%* | i | TRPC4 spec 2=i;TRPC4 spec=i;HEK293 MPD ctr 2-1=-9.0%*;HEK293 MPD ctr-1=i
CSCCC(=O)N1CCN(CC(=O)N2CCCC2)CC1 | i | i | -0.74 | i | i | i | nt | nt | nt | nt | nt | nt
CCN1CCN(C(=O)c2cc3c(s2)-c2ccccc2S(=O)(=O)C3)CC1 | i | i | 0.39 | i | i | i | nt | nt | nt | nt | nt | nt
Oc1ccccc1Nc1nc(NCc2ccco2)c2ccccc2n1 | -8.5* | -6* | -0.14 | i | i | i | nt | nt | nt | nt | i | i | TRPC4 spec 2=74%*;TRPC4 spec=i;HEK293 MPD ctr 2-1=i;HEK293 MPD ctr-1=i
CN1C=CC=C/C1=C1\SC(=S)N(c2ccccc2)C1=O | i | i | 1.2 | i | i | i | nt | nt | nt | nt | nt | nt
Cc1cccc(CN2C(=O)c3ccccc3S(=O)(=O)c3ccc(C(=O)NCCCN4CCCC4)cc32)c1 | -5.1* | i | 0.21 | i | i | i | i | i | i | 57%* | 41%* | i
COC(=O)c1ccc(Cl)cc1N(Cc1c(F)cccc1Cl)S(C)(=O)=O | -5.3* | i | 0.14 | i | 65* | i | 303%* | 113%* | 44%* | 38%* | i | nt
CC(=O)c1c(C)nc2ccccc2c1N | -5.2* | i | 1.3 | i | i | i | -195%* | i | -32%* | i | i | i
Cc1cc(C)c2c(N)c(C(=O)N/N=C/c3ccccc3)sc2n1 | i | i | 1 | i | i | i | nt | nt | nt | nt | nt | nt
